Laboratory results reported in ChEMBL document CHEMBL1131261, “Synthesis and antitumor activity of ring A- and F-modified hexacyclic camptothecin analogues” (J Med Chem, 1998).
Converted amounts (≈) assume the structure as drawn.

Tests used:
[1] = target: T1, DNA topoisomerase 1 (Homo sapiens) (UniProt P11387); assay: Inhibition of topoisomerase-1 compared to SN-38.
T1 sequence (whole entry): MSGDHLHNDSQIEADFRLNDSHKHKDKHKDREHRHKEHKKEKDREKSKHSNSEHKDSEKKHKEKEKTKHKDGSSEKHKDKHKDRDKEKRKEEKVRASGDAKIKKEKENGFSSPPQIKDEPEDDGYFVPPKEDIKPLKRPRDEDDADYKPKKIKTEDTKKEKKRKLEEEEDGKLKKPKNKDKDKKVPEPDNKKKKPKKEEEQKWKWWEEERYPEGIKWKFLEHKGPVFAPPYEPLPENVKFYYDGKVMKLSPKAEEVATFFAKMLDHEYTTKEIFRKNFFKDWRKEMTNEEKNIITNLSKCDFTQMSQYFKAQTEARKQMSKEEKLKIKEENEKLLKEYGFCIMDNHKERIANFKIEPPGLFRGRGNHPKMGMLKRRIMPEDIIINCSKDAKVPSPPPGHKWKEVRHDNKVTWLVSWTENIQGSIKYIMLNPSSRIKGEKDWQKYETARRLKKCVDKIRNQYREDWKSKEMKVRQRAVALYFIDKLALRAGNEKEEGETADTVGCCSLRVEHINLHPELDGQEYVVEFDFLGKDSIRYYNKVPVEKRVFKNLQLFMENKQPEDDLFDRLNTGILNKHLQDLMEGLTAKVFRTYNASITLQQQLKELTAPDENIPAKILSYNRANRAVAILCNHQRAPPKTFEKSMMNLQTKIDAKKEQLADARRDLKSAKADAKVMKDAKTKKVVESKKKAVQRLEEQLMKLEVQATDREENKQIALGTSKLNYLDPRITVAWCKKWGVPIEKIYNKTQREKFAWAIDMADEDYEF
Procedure, shortened: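 DNA relaxation assay with topoisomerase I. IC50 is the concentration that inhibits 50% of the conversion of supercoiled DNA to its relaxed form. Values are given as the ratio of the test IC50 to the IC50 of SN-38.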

QG-56 = assay: In vitro antitumor activity against QG-56 (human lung cancer) cells.; assay type: functional, cell-based
Procedure, shortened: (§1)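 MTT assay of cell growth after 3 days of incubation. IC50 is the dose that inhibits growth of 50% of the cultivated cells, given in ng/mL.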

P388 = assay: In vitro antitumor activity against P388 (murine leukemia) cells.; assay type: functional, cell-based; details: Mus musculus
HOC-21 cell line = assay: In vitro antitumor activity against HOC-21 (human ovarian cancer) cells.; assay type: functional, cell-based; procedure, shortened: as §1

SMILES | Ratio [1] | IC50 (QG-56) | IC50 (P388) | IC50 (HOC-21 cell line)
CC[C@@]1(O)C(=O)OCc2c1cc1n(c2=O)Cc2c-1nc1cc(F)cc3c1c2CCC3 | 0.24 | 0.16 ng/mL (≈ 0.000394 µM) | 0.26 ng/mL (≈ 0.00064 µM) | 3.39 ng/mL (≈ 0.00834 µM)
CC[C@@]1(O)C(=O)OCc2c1cc1n(c2=O)Cc2c-1nc1ccc(OC)c3c1c2CCS3 |  | 3.27 ng/mL (≈ 0.00749 µM) | 6.49 ng/mL (≈ 0.0149 µM) | 80.2 ng/mL (≈ 0.184 µM)
CC[C@@]1(O)C(=O)OCc2c1cc1n(c2=O)Cc2c-1nc1cc(OC)cc3c1c2CCC3 | 0.7 | 1.32 ng/mL (≈ 0.00315 µM) | 1.01 ng/mL (≈ 0.00241 µM) | 17.4 ng/mL (≈ 0.0416 µM)
CC[C@@]1(O)C(=O)OCc2c1cc1n(c2=O)Cc2c-1nc1cccc3c1c2CCS3 |  | 1.71 ng/mL (≈ 0.00421 µM) | 3.04 ng/mL (≈ 0.00748 µM) | 33 ng/mL (≈ 0.0812 µM)
CC[C@@]1(O)C(=O)OCc2c1cc1n(c2=O)Cc2c-1nc1ccc(OC)c3c1c2CCN3 |  | 10.6 ng/mL (≈ 0.0253 µM) | 10.7 ng/mL (≈ 0.0255 µM) | 106 ng/mL (≈ 0.254 µM)
CC[C@@]1(O)C(=O)OCc2c1cc1n(c2=O)Cc2c-1nc1ccc(OC)c3c1c2CCN3C(C)=O |  | 29.8 ng/mL (≈ 0.0646 µM) | > 62.5 ng/mL | > 500 ng/mL
CC[C@@]1(O)C(=O)OCc2c1cc1n(c2=O)Cc2c-1nc1ccc(N)c3c1c2CCS3 | 0.9 | 0.4 ng/mL (≈ 0.000949 µM) | 1.08 ng/mL (≈ 0.00256 µM) | 8.37 ng/mL (≈ 0.0199 µM)
CC[C@@]1(O)C(=O)OCc2c1cc1n(c2=O)Cc2c-1nc1ccc(N)c3c1c2CCC3 | 1.4 | 1.38 ng/mL (≈ 0.00342 µM) |  | 35.9 ng/mL (≈ 0.089 µM)
CC[C@@]1(O)C(=O)OCc2c1cc1n(c2=O)Cc2c-1nc1ccc(O)c3c1c2CCS3 | 1.6 | 3.68 ng/mL (≈ 0.00871 µM) | 8.63 ng/mL (≈ 0.0204 µM) | 153 ng/mL (≈ 0.361 µM)
CC[C@@]1(O)C(=O)OCc2c1cc1n(c2=O)Cc2c-1nc1cc(O)cc3c1c2CCC3 | 0.17 | 4.7 ng/mL (≈ 0.0116 µM) | 0.99 ng/mL (≈ 0.00245 µM) | 20.6 ng/mL (≈ 0.0509 µM)
CC[C@@]1(O)C(=O)OCc2c1cc1n(c2=O)Cc2c-1nc1cc(C)cc3c1c2CCC3 | 3.6 | 10.3 ng/mL (≈ 0.0256 µM) | 5.05 ng/mL (≈ 0.0125 µM) | 101 ng/mL (≈ 0.251 µM)
CCc1c2c(nc3ccc(O)cc13)-c1cc3c(c(=O)n1C2)COC(=O)[C@]3(O)CC [7-ETHYL-10-HYDROXYCAMPTOTHECIN] | 1 | 0.9 ng/mL (≈ 0.00229 µM) | 1.44 ng/mL (≈ 0.00367 µM) | 41.2 ng/mL (≈ 0.105 µM)
CC[C@@]1(O)C(=O)OCc2c1cc1n(c2=O)Cc2c-1nc1ccc(C#N)c3c1c2CCC3 | 3.9 | 4.21 ng/mL (≈ 0.0102 µM) | 8.14 ng/mL (≈ 0.0197 µM) | 73.5 ng/mL (≈ 0.178 µM)
CC[C@@]1(O)C(=O)OCc2c1cc1n(c2=O)Cc2c-1nc1ccc(O)c3c1c2CCC3 | 0.47 |  |  | 
CC[C@@]1(O)C(=O)OCc2c1cc1n(c2=O)Cc2c-1nc1cc(F)c(F)c3c1c2CCC3O (some centres not stated) | 1.2 | 2.62 ng/mL (≈ 0.00595 µM) | 3.17 ng/mL (≈ 0.0072 µM) | 68.9 ng/mL (≈ 0.156 µM)
CC[C@@]1(O)C(=O)OCc2c1cc1n(c2=O)Cc2c-1nc1ccc(N)c3c1c2CCO3 | 1.2 | 0.71 ng/mL (≈ 0.00175 µM) | 2.6 ng/mL (≈ 0.00641 µM) | 57.7 ng/mL (≈ 0.142 µM)
CC[C@@]1(O)C(=O)OCc2c1cc1n(c2=O)Cc2c-1nc1cc(N)c(O)c3c1c2CCC3 | 2.6 | 11.6 ng/mL (≈ 0.0277 µM) | > 62.5 ng/mL | > 500 ng/mL
CC[C@@]1(O)C(=O)OCc2c1cc1n(c2=O)Cc2c-1nc1cc(Cl)cc3c1c2CCC3 | 0.23 | 0.53 ng/mL (≈ 0.00125 µM) | 0.73 ng/mL (≈ 0.00173 µM) | 14 ng/mL (≈ 0.0331 µM)
CC[C@@]1(O)C(=O)OCc2c1cc1n(c2=O)Cc2c-1nc1cc(F)c(C)c3c1c2CCC3 | 0.51 | 0.17 ng/mL (≈ 0.000404 µM) | 0.22 ng/mL (≈ 0.000523 µM) | 2.06 ng/mL (≈ 0.0049 µM)
CC[C@@]1(O)C(=O)OCc2c1cc1n(c2=O)Cc2c-1nc1cccc3c1c2CCC3 | 4 | 1.63 ng/mL (≈ 0.0042 µM) | 5.23 ng/mL (≈ 0.0135 µM) | 92.9 ng/mL (≈ 0.239 µM)
CC[C@@]1(O)C(=O)OCc2c1cc1n(c2=O)Cc2cc3ccccc3nc2-1 | 0.39 |  |  | 
CC[C@@]1(O)C(=O)OCc2c1cc1n(c2=O)Cc2c-1nc1cc(F)c(F)c3c1c2CCC3 | 0.7 | 0.38 ng/mL (≈ 0.000895 µM) | 0.48 ng/mL (≈ 0.00113 µM) | 10.9 ng/mL (≈ 0.0257 µM)
